Assay outcomes as filed in PubChem.
An excerpt weighted towards active compounds, which were near 3.4% of everything screened.
Arr AP2 block: inhibitors of human beta-arrestin and AP2 interaction | AID 504490 | FITC-arrestin peptide / GST-AP2 beads, flow cytometry; AP2 beta2 appendage carries R879A mutation | inhibition, % at 10 µM | hit rate 0.31% among 340,000;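 active means inhibition above a set limit, near 3 SD of compounds lacking own fluorescence, cut at about 54% in these data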
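Test system: GST-tagged AP2 beta2-adaptin appendage (R879A) on 4 µm glutathione beads; also added: fluorescein-tagged arrestin peptide at 50 nM final; timing: 12 min plus 1 h, RT; signal: flow cytometry, FL1 (488/535 nm); read-out: percent drop in bead-associated FITC signal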
PolyA inhibitor: blocks polyadenylation in yeast reporter cells; hit rate 0.02% among 300,000; AID 1875; S. cerevisiae SKY197-pL101 polyadenylation reporter, beta-gal luminescence; efflux-impaired pdr1/pdr3 knockout yeast; score 100 = 6 SD above DMSO; activity score, % at 12 µM;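 active means lowest replicate activity score at least 50, where 100 means six control SD above control mean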;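 further: yeast exposed to compound for 9 h at 30 °C; higher score means more reporter readthrough which indicates perturbed polyadenylation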
UCH37 DUB inh: inhibitors of human deubiquitinating enzyme UCH37; purified proteasome/UCH37, Ub-AMC cleavage fluorescence; inhibition, % (no concentration beside the values); hit rate 0.33% among 330,000; AID 588478;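 active means mean inhibition over replicate wells above about 20%, limit read from the data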
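Test system – human UCH37 enzyme supplied as purified proteasome complex · Incubation – 30 min preincubation with enzyme, 25 min cleavage at room temperature · Detection – AMC fluorescence from Ub-AMC cleavage, excitation 355 nm, emission 460 nm · Benchmarks – no-proteasome wells (full inhibition) and compound-free wells (no inhibition)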
APOBEC3G inh: APOBEC3G (human) deaminase inhibition; hit rate 0.28% among 330,000; inhibition, % at 20 µM; recombinant A3G, ssDNA deamination FAM/TAMRA fluorescence; AID 493012;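 active means inhibition of at least 40% at 20 µM, with no more than 30% in the related APOBEC3A deaminase screen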
APOBEC3A inh: human APOBEC3A DNA deaminase inhibition; P31941; recombinant A3A, FAM/TAMRA ssDNA deamination fluorescence; inhibition, % at 20 µM; hit rate 0.41% among 330,000;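 active means at least 40% inhibition at 20 µM here, with at most 30% in a related deaminase screen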
AHR activator: human AHR activation | AHR-responsive luciferase reporter cells, luminescence | AID 2796 | P35869 | activation, % at 5 µM | hit rate 2.5% among 320,000; in the data active means activation above about 47%
Arr-AP2 CP1: blocks beta-arrestin peptide binding to human AP2; shares compounds with Arr AP2 block; GST-AP2 beads, FITC arrestin peptide binding, flow cytometry; GST-fused beta2-adaptin appendage, R879A mutant; inhibition, % at 10 µM; hit rate 2% among 1,300; AID 504908;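 active means inhibition above a set limit, roughly 3 SD of non-fluorescent compound noise, cut at about 38% in these data; inactive means inhibition at or below that limit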;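 further: loss of bead fluorescence from 50 nM FITC arrestin peptide bound to appendage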
Target sequence (P63010 whole entry, looked up, the tested form may be a part, one chain of several): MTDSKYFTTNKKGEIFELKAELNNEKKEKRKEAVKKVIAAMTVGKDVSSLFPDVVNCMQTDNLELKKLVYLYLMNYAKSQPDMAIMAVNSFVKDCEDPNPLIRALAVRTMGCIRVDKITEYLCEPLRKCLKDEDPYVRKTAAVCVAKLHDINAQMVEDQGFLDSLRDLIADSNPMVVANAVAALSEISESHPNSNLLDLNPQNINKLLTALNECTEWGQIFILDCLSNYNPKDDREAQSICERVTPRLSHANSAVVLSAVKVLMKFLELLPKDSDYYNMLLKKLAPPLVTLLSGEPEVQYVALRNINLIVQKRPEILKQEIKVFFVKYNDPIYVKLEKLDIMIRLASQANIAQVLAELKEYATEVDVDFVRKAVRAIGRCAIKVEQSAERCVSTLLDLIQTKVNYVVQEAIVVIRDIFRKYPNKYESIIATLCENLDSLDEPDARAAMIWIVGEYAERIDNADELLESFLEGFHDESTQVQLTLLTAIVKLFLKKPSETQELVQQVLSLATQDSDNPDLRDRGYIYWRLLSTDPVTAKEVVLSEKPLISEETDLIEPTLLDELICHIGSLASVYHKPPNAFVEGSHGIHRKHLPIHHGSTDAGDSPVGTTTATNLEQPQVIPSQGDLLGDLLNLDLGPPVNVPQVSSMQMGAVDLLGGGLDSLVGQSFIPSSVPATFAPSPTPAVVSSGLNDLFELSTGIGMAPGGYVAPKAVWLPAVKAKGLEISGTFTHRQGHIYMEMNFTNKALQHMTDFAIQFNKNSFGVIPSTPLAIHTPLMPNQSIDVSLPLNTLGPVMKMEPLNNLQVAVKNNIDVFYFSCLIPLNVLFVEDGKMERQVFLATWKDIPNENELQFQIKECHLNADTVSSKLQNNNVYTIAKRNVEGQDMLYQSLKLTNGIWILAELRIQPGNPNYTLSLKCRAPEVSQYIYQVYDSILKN
GST GSH counter: counter-screen for beta-arrestin AP2 inhibitors: GST-GSH bead binding; hit rate 2% among 1,300; shares compounds with Arr AP2 block; GST-fluorescein binding to GSH beads, fluorescence; inhibition, % at 10 µM;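 active means inhibition above 50%, about 3 SD of the inhibition seen with non-fluorescent compounds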;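 further: fluorescein maleimide labelled GST captured on 4 micron glutathione beads; higher means more loss of bead fluorescence from quenching or blocked binding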
Of the large screens only hits and unclear results are named; the others gave an inactive call (follow-up assays come after a bar, where shown).

COc1cc(SC)ccc1C(=O)Nc1ccccc1	none
CC(CCc1ccc2c(c1)OCO2)=NN=C(N)SC1CC(=O)N(c2ccccc2F)C1=O (stereo unspecified)	none (no result: Arr AP2 block, PolyA inhibitor, APOBEC3G inh, APOBEC3A inh, AHR activator)
COc1ccnc(-n2cccc2C=NO)c1C#N	none (no result: Arr AP2 block, PolyA inhibitor, APOBEC3G inh, APOBEC3A inh, AHR activator)
O=[N+]([O-])c1cc(S(=O)(=O)N2CCCC2)ccc1N/N=C/c1cccnc1	Arr AP2 block 69.6 (no result: UCH37 DUB inh) | Arr-AP2 CP1 inactive | GST GSH counter inactive
O=C1c2ccccc2C(=O)N1c1cccc2cccnc12	Arr AP2 block 58 | Arr-AP2 CP1 inactive | GST GSH counter inactive
N#Cc1cc(C(=O)c2ccccc2OCC(=O)Nc2ccccc2)cn(C2CCCCC2)c1=O	Arr AP2 block 108.3 | Arr-AP2 CP1 72.4 | GST GSH counter 191.3
Cc1cccc(C)c1NC(=S)NN=Cc1ccc(OCCC(C)C)cc1	none (no result: Arr AP2 block, PolyA inhibitor, APOBEC3G inh, APOBEC3A inh, AHR activator)
O=C(NC1=NCCS1)c1ccc(Cl)c(S(=O)(=O)N2CCOCC2)c1	Arr AP2 block 57 | Arr-AP2 CP1 inactive | GST GSH counter inactive
CC(OC(=O)c1nn(C(C)C)c(=O)c2ccccc12)C(=O)Nc1ncc(Cl)cc1Cl (stereo unspecified)	Arr AP2 block 61 | Arr-AP2 CP1 inactive | GST GSH counter inactive
CCN(CC)C(=O)Nc1c(C)n(C)n(-c2ccccc2)c1=O	Arr AP2 block 65.0 | Arr-AP2 CP1 inactive | GST GSH counter inactive
Cc1cccc(C(=O)Oc2ccc(/C=N/NC(=O)Cc3ccc([N+](=O)[O-])cc3)cc2)c1	Arr AP2 block 105 (no result: UCH37 DUB inh) | Arr-AP2 CP1 inactive | GST GSH counter 59
S=C(NN=Cc1ccccc1Cl)Nc1ccccc1	none (no result: Arr AP2 block, PolyA inhibitor, APOBEC3G inh, APOBEC3A inh, AHR activator)
Cc1ccc(S(=O)(=O)N=C(CCl)N2CCOCC2)cc1	none (no result: Arr AP2 block, PolyA inhibitor, APOBEC3G inh, APOBEC3A inh, AHR activator)
COC(=O)c1ccccc1S(=O)(=O)N1CCC(C(=O)NCCC2=CCCCC2)CC1	Arr AP2 block 63 (no result: PolyA inhibitor) | Arr-AP2 CP1 inactive | GST GSH counter inactive
CC(=NNC(=O)c1ccc2c(c1)OCO2)c1ccc2c(c1)OCO2	none (no result: Arr AP2 block, PolyA inhibitor, APOBEC3G inh, APOBEC3A inh, AHR activator)
O=C1c2ccccc2C(=O)N1CCCCN(C(=O)c1cc([N+](=O)[O-])cc([N+](=O)[O-])c1)c1ccc(Cl)cc1	none
O=C(CC=NOCc1c(Cl)cccc1Cl)Oc1ccc(Cl)cc1Cl	none (no result: Arr AP2 block, PolyA inhibitor, APOBEC3G inh, APOBEC3A inh, AHR activator)
COC(=O)Cc1c(C)c2ccc(O)c(CN3CCCC(C)C3)c2oc1=O (stereo unspecified)	Arr AP2 block 104.9, PolyA inhibitor inconclusive | Arr-AP2 CP1 inactive | GST GSH counter inactive
Cc1ccc(Cn2c(SCC(=O)NN=Cc3ccc(C)o3)nc3ccccc32)cc1	none (no result: Arr AP2 block, PolyA inhibitor, APOBEC3G inh, APOBEC3A inh, AHR activator)
CC(=NNS(=O)(=O)c1ccc(Br)cc1)c1ccc(C)o1	none (no result: Arr AP2 block, PolyA inhibitor, APOBEC3G inh, APOBEC3A inh, AHR activator)
O=C(Nc1ccon1)c1csc2c1CCCC2	none
Cc1ccc(CNC(=O)CCS(=O)(=O)c2ccc(C)cc2)cc1	Arr AP2 block 70 | Arr-AP2 CP1 inactive | GST GSH counter inactive
Cc1ccc(C(=O)Nc2ccc3nccnc3c2)cc1	none
CC(OC(=O)c1ccc(Cl)nc1)C(=O)NCc1ccc2c(c1)OCO2 (stereo unspecified)	Arr AP2 block 61 | Arr-AP2 CP1 inactive | GST GSH counter inactive
COc1ccc(C=NNC(=O)c2cc[n+]([O-])cc2)cc1OC	none (no result: Arr AP2 block, PolyA inhibitor, APOBEC3G inh, APOBEC3A inh, AHR activator)
O=C1NC(=S)N/C1=C/C=C/c1ccccc1	Arr AP2 block 106 | Arr-AP2 CP1 inactive | GST GSH counter inactive
COc1ccc(Cn2c(=O)[nH]c3cc(C(=O)NCCc4ccc(S(N)(=O)=O)cc4)ccc3c2=O)cc1	Arr AP2 block 109.6 | Arr-AP2 CP1 inactive | GST GSH counter inactive
CCCCNC(=S)N/N=C/c1ccc(OCC(=O)Nc2c(C)cc(C)cc2C)c(OC)c1	Arr AP2 block 102.9 (no result: UCH37 DUB inh) | Arr-AP2 CP1 inactive | GST GSH counter inactive
CCn1c(SCC(=O)NCC2CCCO2)nnc1-c1ccc(Cl)cc1 (stereo unspecified)	none
NC(=S)NN=C1CCSc2ccc3ccccc3c21	none (no result: Arr AP2 block, PolyA inhibitor, APOBEC3G inh, APOBEC3A inh, AHR activator)
CS(=O)(=O)N1CCN(c2ncnc3c2cnn3-c2ccccc2)CC1	none
COc1cc(/C=N/NC(=O)c2cccnc2)ccc1OCC(=O)Nc1ccc(C)cc1	Arr AP2 block 91.0 (no result: UCH37 DUB inh) | Arr-AP2 CP1 inactive | GST GSH counter inactive
